From PubChem
Most compounds without a hit are left out; they make up all but 3% or so of the library.
N-glyco inh: N-linked glycosylation inhibition; D54 ERlucT glycosylation luciferase reporter, 24 h; percent of 100 nM tunicamycin response; reporter increase, % at 12.5 µM; actives 0.23% (n = 360,000); AID 588692;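 active means mean luciferase reporter signal, scaled so untreated is 0 and the glycosylation-blocking control 100, at or above a set limit in every replicate; inconclusive means mean reaches the limit but not every replicate does; inactive means mean below the limit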;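 further: luciferase carries N-glycosylation sites so blocking glycosylation raises the light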
CaV13 ICDI inh: Primary screen for inhibitors of IQ motif and Ca2+-dependent inactivation inhibitor domain binding in CACNA1D, Förster resonance energy transfer in living cells, …; actives 0.098% (n = 340,000); HEK cells, CFP/YFP FRET ICDI-IQ, plate reader, 10 min; percent FRET-ratio fall versus neutral wells; inhibition, % at 12.3 µM;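 active means mean replicate inhibition of at least 30% and at least 1% of replicates passing that level; inconclusive means only one of the two criteria is met; inactive means neither criterion is met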
HSF-1 act: increases HSF-1 driven luciferase reporter signal. actives 1.7% (n = 300,000). NIH3T3-HGL HSF-1 luciferase reporter, MG132, 8 h; 100% = twice DMSO control signal. activation, % at 9 µM;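 active means mean replicate activation of at least 50% with a set share of replicates each reaching 50%; inconclusive means only one of those two conditions met; inactive means mean below 50% and too few replicates reaching it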
PfHsp90 yeast 2: reduces growth (ATP signal) of yeast expressing P. falciparum Hsp90; S. cerevisiae expressing PfHsp90, BacTiter-Glo ATP, 48 h; yeast lacking PDR1 and PDR3 efflux regulators; inhibition, % at 9.4 µM; actives 0.32% (n = 310,000); AID 504621;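 active means every replicate shows inhibition above about 80%, whatever the replicate mean, limit read from the data; inconclusive means mean inhibition reaches the set limit but some replicate falls short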
T cruzi inh: T. cruzi replication inhibition; T. cruzi beta-gal in NIH3T3, luminescence, 90 h; inhibition, % (concentration not given with the values); actives 1.4% (n = 300,000); AID 1885;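 active means mean inhibition across valid replicates above about 55%, limit read from the data; inconclusive means mean below that limit but half or more replicates reach it; inactive means mean below it, under half of replicates reach it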;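 further: signal also drops with host cell toxicity which is not excluded here; higher percent means less beta-gal luminescence so fewer parasites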
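compound dosing = single 50 nL compound addition per well in DMSO | material = NIH/3T3 host cells with β-galactosidase reporter T. cruzi | input = 5,000 host fibroblasts per well | timing = ≥90 h infection period, 3 h prior cell attachment | read-out basis = percent inhibition of parasite-derived β-gal signal | detection = GalScreen β-gal luminescence, detergent lysis, 60 min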
PvdQ acylase: blocks Pseudomonas aeruginosa PvdQ acylase activity. purified PvdQ acylase, fluorescence plate reader. inhibition, % at 10 µM. actives 0.063% (n = 340,000); in the data active means inhibition above about 30%, passing the limit was not always enough; inconclusive means no clear call, values can overlap the other calls
A number is an active result; 0 = inactive; ? = inconclusive; - = not tested or not shown; ! = a repeat was not active.

SMILES | N-glyco inh | CaV13 ICDI inh | HSF-1 act | PfHsp90 yeast 2 | T cruzi inh | PvdQ acylase
O=C(CCNS(=O)(=O)c1ccc(Br)s1)NC1CCCC1 | 0 | 0 | 0 | - | 0 | 0
COc1cc(/C=C(\C#N)c2ccccn2)cc(OC)c1O | 0 | 0 | 0 | 0 | 0 | 0
Cc1ccc2oc(=O)c3cnn(CC(=O)NC4CCN(Cc5ccccc5)CC4)c3c2c1 | 0 | 0 | 0 | 0 | 57.1 | 0
Cc1cc(=O)oc2cc(NC(=O)c3ccccc3Cl)ccc12 | 0 | 0 | 63 | 0 | 0 | 0
COc1cc2c(cc1NC(=O)COc1ccccc1OC)oc1ccccc12 | 0 | 0 | 0 | 0 | 0 | 0
O=C(CCN1CCN(c2ccccc2F)CC1)c1ccc(Br)cc1 | 0 | - | 0 | 0 | 0 | 0
O=C(NC1CCCC1)[C@@H]1CCCN1C(=O)[C@@H](NS(=O)(=O)c1ccc(F)cc1F)C1CCCCC1 | - | 0 | - | - | - | -
O=C1CSC(=S)N1/N=C/c1cccc(C(F)(F)F)c1 | 0 | 0 | 68.3 | 0 | 0 | 0
CCCS(=O)(=O)NC(=O)C1(C)CCN(C(=O)c2cc(C(C)(C)C)nn2C)C1 (stereo not given) | 0 | 0 | - | - | - | -
COc1cccc2cc(C(=O)Nc3ccccc3C)/c(=N/NS(=O)(=O)c3ccccc3)oc12 | 0 | 0 | 0 | 0 | 0 | 0
Nc1c(S(=O)(=O)c2ccccc2)c2nc3ccccc3nc2n1/N=C/c1ccco1 | 0 | 0 | 0 | 0 | 0 | 0
CSc1ccccc1NC(=S)Nc1ccc(S(N)(=O)=O)cc1 | 0 | 0 | 54 | 0 | 0 | 0
Nc1ncnc2c1ncn2[C@@H]1O[C@H](C(=O)N[C@H](CO)Cc2ccc(O)cc2)[C@@H](O)[C@H]1O | 0 | 0 | - | - | - | -
CC1CCC(C(C)C)C(OC(=O)Cn2c(-c3ccc(Br)cc3)[n+](C)c3ccccc32)C1 (stereo not given) | 0 | 0 | 0 | 0 | 63! | 0
O=C(NC(NC(=S)Nc1c(Cl)cccc1Cl)C(Cl)(Cl)Cl)c1cccc([N+](=O)[O-])c1 (stereo not given) | 0 | 0 | 0 | 0 | 58.6 | 0
COc1ccccc1NS(=O)(=O)c1cc(NC(=O)c2cccs2)ccc1N1CCCCC1 | 0 | 0 | 0 | 0 | 59 | 0
O=C(N[C@H](C(=O)N1CCC[C@H]1C(=O)NC1CCCC1)C1CCCCC1)c1ccccc1 | - | 0 | - | - | - | -
C[C@@H]1ON(C)[C@H]2C[C@H]3c4[nH]c5cccc(-c6cccc(F)c6)c5c4CCN3C(=O)[C@@H]12 | - | 0 | - | - | - | -
O=C(Nc1ccccc1)c1ccc(N2CCN(c3ccccc3)CC2)c(S(=O)(=O)N2CCOCC2)c1 | 0 | 0 | 0 | 0 | 56 | 0
CC(NC(=O)c1ccco1)c1nc(-c2ccccc2)no1 (stereo not given) | 0 | 0 | 0 | 0 | 0 | 0
O=C(NN(C(=O)C1CC1)c1nc2ccccc2s1)C1CC1 | 0 | 0 | 0 | 0 | 0 | 0
CCc1cccc2c1NC(=O)C21N2CCCC2C(C(=O)c2ccc3ccccc3c2)C12C(=O)Nc1ccccc12 (stereo not given) | 0 | 0 | 0 | 0 | 0 | 0
Oc1ccc2ccccc2c1CN1CCOCC1 | 0 | 0 | 83 | 0 | 0 | 0
Cc1cc2n(n1)C(c1c[nH]c3ccccc13)Nc1ccccc1-2 (stereo not given) | 0 | - | 0 | 125.2 | 0 | 0
CCN1CCS/C1=C/C=C/C1=[N+](CC)CCS1 | 0 | - | 0 | 0 | 59 | 0
SMILES | N-glyco inh | CaV13 ICDI inh | HSF-1 act | PfHsp90 yeast 2 | T cruzi inh | PvdQ acylase
Cc1nnc2nc(N)[nH]n2c1=O | - | 0 | - | - | - | -
Oc1ccc2ccccc2c1C=NNc1ccccn1 | 0 | 0 | 69.8 | 0 | - | 0
CCOC(=O)CCCn1ncn2c(cc3occc32)c1=O | 0 | 0 | 0 | 0 | 0 | 33
COc1ccc(C(C)(C)C)cc1NC(=O)OC[C@@H]1CSCCS(=O)(=O)N1 | - | 0 | - | - | - | -
Cc1ccc2c(c1)cc(CN(Cc1cccnc1)C(=O)c1ccccc1)c1nnnn12 | 0 | 0 | 0 | 0 | 0 | 0
NC(=O)[C@@H]1CC2(CC(c3cccc(NC(=O)CC(c4ccccc4)c4ccccc4)c3)=NO2)CN1C(=O)c1ccc(Cl)cc1 (stereo not given in full) | 0 | 0 | 0 | 0 | 57 | 0
COc1cc2c(cc1OC)C(c1ccccc1)N(C(=O)c1cccc(S(C)(=O)=O)c1)CC2 (stereo not given) | 66.9 | 0 | 0 | 0 | 0 | 0
CCCCNc1nc2c(c(=O)[nH]c(=O)n2C)n1CCCc1ccccc1 | 0 | 0 | - | - | - | -
CC[n+]1c(/C=C/N(C)c2ccccc2)oc2ccccc21 | 0 | 0 | 0 | 0 | 78 | 0
Cc1ccc(NC(=O)c2cc(NC(=O)c3ccccc3C(=O)O)ccc2N2CCCCC2)cc1 | 0 | 0 | 60 | 0 | 0 | 0
CS(=O)(=O)c1ccc(C(=O)OCC(=O)NC(=O)C2COc3ccccc3O2)cc1[N+](=O)[O-] (stereo not given) | 0 | 0 | - | 0 | - | 0
CSCc1ccc(C(=O)Nc2ccc(C(N)=O)cc2)cc1 | 0 | 0 | 55 | 0 | 0 | 0
Cc1ccc(-c2nc(SC(C)C(=O)NC3CC3)n[nH]2)cc1 (stereo not given) | 0 | 0 | - | - | - | -
Cc1ccc(C(=O)Nc2ccc(-c3csc(C)n3)cc2)cc1 | 0 | 0 | 0 | 0 | 0 | 0
COc1ccc(-c2cc(C(=O)Nc3ccccc3F)on2)cc1 | 0 | 0 | 54.0 | 0 | 0 | 0
O=C(Nc1cccc(Cl)c1)c1ccc(Cn2cc(Cl)cn2)cc1 | 0 | 0 | 53.1 | 0 | 0 | 0
CCOC(=O)C1=C(C)N=c2s/c(=C/c3cccc([N+](=O)[O-])c3O)c(=O)n2C1c1cc(OC)c(OC)c(OC)c1 (stereo not given) | 0 | 0 | 58 | 0 | 0 | 0
O=C(CCN1CCN(c2ccccc2)CC1)c1ccc(Br)cc1 | 0 | 0 | 0 | 0 | 62 | 0
Cc1ccc(NC(=O)c2cc(NC(=O)/C=C\C(=O)O)ccc2N2CCCCC2)cc1 | 0 | 0 | 0 | 0 | 0 | 0
COc1cccc(-c2nc(NCC3CCCO3)c3ccccc3n2)c1O (stereo not given) | 0 | 0 | 0 | 0 | 0 | 0
Cc1cc2nc(NC(=O)C3(C)CCN(C)C3)[nH]c2cc1C (stereo not given) | 0 | 0 | - | - | - | -
COc1cccc(NC(=O)CSc2nc(N)cc(N)n2)c1 | 0 | 0 | 65.7 | - | 0 | 0
CN1CCN(CC(O)c2ccccc2)CC1 (stereo not given) | - | - | 0 | - | 55.2 | -
CCCCCCCCCCOC(=O)Cn1c(COc2ccc(OC)cc2)[n+](C)c2ccccc21 | 0 | - | 0 | 108! | 0 | 0
COc1ccc(N2CCN(c3nc(Cl)nc(Nc4ccc(F)cc4)n3)CC2)cc1 | 0 | 0 | 0 | 0 | 0 | 0
CC1(C(=O)NC2CCCC2)CCC(=O)N1CCCn1ccnc1 (stereo not given) | 0 | 0 | - | - | - | -
c1ccc(SCc2nc3ccccc3s2)nc1 | 0 | 0 | 0 | 0 | 0 | 0
